Assay [1] addresses T1, NAD-dependent protein deacetylase sirtuin-1 (Homo sapiens) (UniProt Q96EB6).
T1 sequence (whole entry): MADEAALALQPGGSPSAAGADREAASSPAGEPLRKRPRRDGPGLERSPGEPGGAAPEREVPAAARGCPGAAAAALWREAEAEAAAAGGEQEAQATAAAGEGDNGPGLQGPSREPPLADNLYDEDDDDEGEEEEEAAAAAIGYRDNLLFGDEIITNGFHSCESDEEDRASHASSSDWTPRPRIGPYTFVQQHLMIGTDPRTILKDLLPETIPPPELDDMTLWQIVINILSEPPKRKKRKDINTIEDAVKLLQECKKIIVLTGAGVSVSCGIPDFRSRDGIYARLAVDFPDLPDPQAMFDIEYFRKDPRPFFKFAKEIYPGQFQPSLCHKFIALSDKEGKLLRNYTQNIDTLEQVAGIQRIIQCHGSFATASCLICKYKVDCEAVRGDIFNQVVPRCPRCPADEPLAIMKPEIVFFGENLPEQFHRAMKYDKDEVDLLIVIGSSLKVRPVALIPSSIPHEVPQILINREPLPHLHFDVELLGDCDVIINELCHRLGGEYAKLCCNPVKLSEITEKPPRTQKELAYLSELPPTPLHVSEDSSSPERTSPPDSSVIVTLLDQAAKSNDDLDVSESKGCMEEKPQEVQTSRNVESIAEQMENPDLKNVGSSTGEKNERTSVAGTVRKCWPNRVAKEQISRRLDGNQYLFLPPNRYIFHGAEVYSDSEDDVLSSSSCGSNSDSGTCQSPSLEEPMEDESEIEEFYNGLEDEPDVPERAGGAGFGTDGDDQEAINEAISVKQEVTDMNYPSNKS
In words: Binding affinity to His6-tagged SIRT1 (unknown origin) expressed in Escherichia coli BL21 (DE3) assessed as increase in thermal stability at 0.1 mM and 41.5 degreeC using H3K18Ac peptide as substrate incubated for 10 mins in presence of NAD+ by SYPRO orange thermal shift assay.

For assay [2], the target named is T1, NAD-dependent protein deacetylase sirtuin-1 (Homo sapiens). In words: Inhibition of His6-tagged SIRT1 (unknown origin) expressed in Escherichia coli BL21 (DE3) deacetylation activity incubated for 30 mins in presence of NAD+. The settings on record: dose 0.04-10 µM.
For assay [3] the target is unchanged. In words: Binding affinity to His6-tagged SIRT1 (unknown origin) expressed in Escherichia coli BL21 (DE3) assessed as thermal stability at 90 uM using H3K18Ac as substrate incubated for 20 mins in presence of NAD+ by GloMelt thermal shift assay. In short, it runs like this:
(§1)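 SirT1 or SirT3 at 8 µM with 1 mM NAD⁺ and 0.25 mM H3K18ac; SirT2 at 16 µM with 1 mM NAD⁺ and 0.5 mM H4K16ac. Compound 90 µM, 20 min RT before dye addition and melting; ΔTm from melting curves.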

Assay [4] has as its target T2, NAD-dependent protein deacetylase sirtuin-3, mitochondrial (Homo sapiens) (UniProt Q9NTG7).
T2 sequence (whole entry): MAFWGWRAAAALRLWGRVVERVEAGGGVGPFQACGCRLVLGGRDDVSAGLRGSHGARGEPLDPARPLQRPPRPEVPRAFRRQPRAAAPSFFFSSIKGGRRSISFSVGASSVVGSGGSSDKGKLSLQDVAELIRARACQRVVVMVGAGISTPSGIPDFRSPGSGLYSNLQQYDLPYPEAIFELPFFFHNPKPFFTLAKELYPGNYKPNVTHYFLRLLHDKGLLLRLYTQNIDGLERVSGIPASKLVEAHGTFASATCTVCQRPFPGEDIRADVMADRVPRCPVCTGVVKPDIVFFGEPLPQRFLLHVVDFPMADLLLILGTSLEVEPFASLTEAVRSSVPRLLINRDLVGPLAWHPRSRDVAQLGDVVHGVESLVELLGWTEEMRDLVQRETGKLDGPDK
In words: Binding affinity to His6-tagged/TEV fused SIRT3 (unknown origin) expressed in Escherichia coli BL21 (DE3) assessed as thermal stability at 90 uM using H3K18Ac as substrate incubated for 20 mins in presence of NAD+ by GloMelt thermal shift assay. In short, it runs like this: as §1

Assay [5] addresses T3, NAD-dependent protein deacetylase sirtuin-2 (Homo sapiens) (UniProt Q8IXJ6).
T3 sequence (whole entry): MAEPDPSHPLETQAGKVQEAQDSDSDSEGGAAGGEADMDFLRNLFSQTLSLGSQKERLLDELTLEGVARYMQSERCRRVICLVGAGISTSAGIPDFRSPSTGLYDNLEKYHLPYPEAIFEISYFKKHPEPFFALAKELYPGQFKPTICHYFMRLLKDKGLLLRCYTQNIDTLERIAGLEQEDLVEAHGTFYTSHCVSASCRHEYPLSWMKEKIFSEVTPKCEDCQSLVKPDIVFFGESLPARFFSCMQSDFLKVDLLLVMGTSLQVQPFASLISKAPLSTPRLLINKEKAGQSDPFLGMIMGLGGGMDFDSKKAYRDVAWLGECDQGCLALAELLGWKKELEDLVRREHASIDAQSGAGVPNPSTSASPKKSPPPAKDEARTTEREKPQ
In words: Binding affinity to His6-tagged/TEV fused SIRT2 (unknown origin) expressed in Escherichia coli BL21 (DE3) assessed as thermal stability at 90 uM using H4K16Ac as substrate incubated for 20 mins in presence of NAD+ by GloMelt thermal shift assay. The method in brief:
as §1

The target in assay [6] is T1, NAD-dependent protein deacetylase sirtuin-1 (Homo sapiens). In words: Inhibition of His6-tagged SIRT1 (unknown origin) expressed in Escherichia coli BL21 (DE3) at 1 uM using Fluor-de-Lys-Ac-Gly-Gly-Lys(ac)-AMC peptide as substrate incubated for 5 mins by fluorescence assay. In short, it runs like this:
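Conditions as the FLucK529ac deacetylase assay (100 nM SirT1, sirtuin buffer 2) but with 10 µM Ac-Gly-Gly-Lys(ac)-AMC substrate and inhibitors at 1 µM. Stopped with equal volume 2× trypsin (0.1 mg/mL); released coumarin read after 5 min RT, ex 355/em 460 nm.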

Structures are written as SMILES. Active and inactive are the calls of the source. The rule behind the calls is not given here.

Consider `NC(=O)C1CCCc2c1[nH]c1ccc(Cl)cc21` (stereo unspecified), for which the outcome in assay [1] was Active. For the same compound, the inhibition result in assay [2] was “Dose-Dependent Effect”.

Take `NC(=O)C1CN(Cc2ccc3nonc3c2)c2ccccc2O1` (stereo unspecified): the outcome in assay [3] and in assay [1] was Active. For the same compound, the result in assay [4] and in assay [5] was inactive. In addition, in assay [6], the inhibition result is “inactive”. Also, in assay [2], the inhibition entry is “Dose-Dependent Effect”.

As to `N#Cc1ccccc1CN1CC(C(N)=O)Oc2ccccc21` (stereo in doubt; 4.27), in assay [3], the outcome was Active. Moreover, the result in assay [4] and in assay [5] was inactive.
